Measurements taken from ChEMBL document CHEMBL2440020, “Design, Synthesis, and Anti-leukemic Activity of Stereochemically Defined Constrained Analogs of FTY720 (Gilenya)” (ACS Med Chem Lett, 2013).
The source made the active and inactive calls. The rule behind the calls is not given here.

How the values were obtained:
Assay type in all cases: functional, cell-based
SUP-B15 = test: Cytotoxicity against Ph-positive human SUP-B15 cells at 0.1 to 10 uM after 72 hrs by vital dye exclusion/flow cytometric analysis
[1] = Downregulation of 4F2hc surface expression in Ph-positive human SUP-B15 cells at 10 uM after 72 hrs by vital dye exclusion/flow cytometric analysis
[2] = Cytotoxicity against BCR-ABL fusion protein 190 expressing mouse bone marrow cells after 72 hrs by vital dye exclusion/flow cytometric analysis; conditions: Bone marrow cell
How it was run: (§1)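 Viability of human leukaemia and prostate cancer lines, and of murine bone marrow cells expressing BCR-Abl p190, was scored by vital dye exclusion and flow cytometry after 72 h of exposure. IC50 values are given as means with SEM and were compared with the reference control by two-tailed t-test.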

CCRF-CEM = test: Cytotoxicity against Ph-negative human CCRF-CEM cells after 72 hrs by vital dye exclusion/flow cytometric analysis; how it was run: as §1
[3] = Cytotoxicity against Ph-positive human SUP-B15 cells after 72 hrs by vital dye exclusion/flow cytometric analysis; conditions: SUP-B15, 72 h; how it was run: as §1
BV-173 = test: Cytotoxicity against Ph-positive human BV173 cells after 72 hrs by vital dye exclusion/flow cytometric analysis; conditions: BV-173, 72 h; how it was run: as §1
NALM-6 = test: Cytotoxicity against Ph-negative human NALM6 cells after 72 hrs by vital dye exclusion/flow cytometric analysis; conditions: NALM-6, 72 h; how it was run: as §1
[4] = Cytotoxicity against Ph-negative human BLIN-1 cells after 72 hrs by vital dye exclusion/flow cytometric analysis; how it was run: as §1
DU-145 = test: Cytotoxicity against human DU145 cells after 72 hrs by vital dye exclusion/flow cytometric analysis; conditions: DU-145, 72 h; how it was run: as §1
PC-3 = test: Cytotoxicity against human PC3 cells after 72 hrs by vital dye exclusion/flow cytometric analysis; conditions: PC-3, 72 h; how it was run: as §1

| SMILES | Activity (SUP-B15) | Activity [1] | IC50 [2] [µM] | IC50 (CCRF-CEM) [µM] | IC50 [3] [µM] | IC50 (BV-173) [µM] | IC50 (NALM-6) [µM] | IC50 [4] [µM] | IC50 (DU-145) [µM] | IC50 (PC-3) [µM] |
| --- | --- | --- | --- | --- | --- | --- | --- | --- | --- | --- |
| CCCCCCCCc1ccc(CO[C@@H]2CN[C@@H](COC)C2)cc1 | Active | Active |  |  |  |  |  |  |  |  |
| CCCCCCCCc1ccc(CO[C@@H]2CN[C@H](CO)C2)cc1 |  |  | 8.4 | 11.6 | 16.7 | 13.8 |  |  |  |  |
| CCCCCCCCc1ccc(CO[C@@H]2CN[C@@H](C)C2)cc1 | Active | Active |  |  |  |  |  |  |  |  |
| CCCCCCCCc1ccc(CO[C@@H]2CN[C@@H](CO)C2)cc1 |  |  | 0.5 | 8.2 | 2 | 3.8 | 13.5 | 6.9 | 15.1 | 13.5 |
| CCCCCCCCc1ccc(CCC(N)(CO)CO)cc1 [FINGOLIMOD] |  |  | 3.3 | 6.8 | 6.8 | 6.3 | 9.6 | 5.5 | 6.5 | 9.8 |
| CCCCCCCCc1ccc(CO[C@H]2CN[C@@H](CO)C2)cc1 |  |  | 4 | 8.1 | 8.3 | 9.7 |  |  |  |  |
| CCCCCCCCc1ccc(CO[C@H]2CN[C@H](CO)C2)cc1 |  |  | 5.7 | 11 | 7.7 | 10.4 | 15 | 7.5 | 10.8 | 14.3 |
| CCCCCCCCc1ccc(CO[C@H]2CN[C@H](C)C2)cc1 | Active | Active |  |  |  |  |  |  |  |  |
| CCCCCCCCc1ccc(CO[C@@H]2CCN[C@H]2CO)cc1 | inactive |  |  |  |  |  |  |  |  |  |
| CCCCCCCCc1ccc(CO[C@H]2CCNC2)cc1 | Active | Active |  |  |  |  |  |  |  |  |
| CCCCCCCCc1ccc(CO[C@@H]2CCNC2)cc1 | Active | Active |  |  |  |  |  |  |  |  |
